High-throughput results: PubChem, several laboratories
The list is not random: actives were taken first. Their share in the collection is about 2.5%.
JMJD2C inh: inhibitors of GASC-1 histone demethylase, primary screen, biochemical, fluorescence, DELFIA europium; Lysine-specific demethylase 4C (Homo sapiens), Q9H3R0; GST-JMJD2C(1-420) H3K9me3 demethylation; inhibition, % at 2.35 µM; 330,000 compounds, 0.069% hits;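 active = more than half of a compound's replicate wells show inhibition beyond 50%, single wells judged on their own value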;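 note: signal counts dimethyl H3K9 product captured on neutravidin plate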
NR2E3 ag-1: inhibitors of NR2E3-RetCOR corepressor binding, primary screen, NR2E3 agonist project, biochemical, TR-FRET, GST-NR2E3, biotin-RetCOR | Photoreceptor-specific nuclear receptor (Homo sapiens), Q9Y5X4 | 1536-well | inhibition of corepressor binding, % at 4.78 µM | 320,000 compounds, 0.12% hits;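 active = percent inhibition above the cutoff of mean plus 3 SD of all tested compounds, set per screening campaign, cut at about 20% in these data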
Target sequence (Q9Y5X4 whole entry, looked up): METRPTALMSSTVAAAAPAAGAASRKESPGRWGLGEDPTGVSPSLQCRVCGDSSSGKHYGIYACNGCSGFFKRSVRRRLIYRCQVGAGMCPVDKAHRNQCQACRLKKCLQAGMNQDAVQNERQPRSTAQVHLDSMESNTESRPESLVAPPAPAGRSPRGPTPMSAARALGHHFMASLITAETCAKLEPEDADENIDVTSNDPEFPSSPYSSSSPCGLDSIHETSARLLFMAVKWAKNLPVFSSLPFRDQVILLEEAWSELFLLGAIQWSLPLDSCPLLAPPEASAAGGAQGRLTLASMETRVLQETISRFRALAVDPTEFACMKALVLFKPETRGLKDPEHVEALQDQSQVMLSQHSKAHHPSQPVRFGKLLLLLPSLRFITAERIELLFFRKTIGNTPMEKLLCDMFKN
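System: GST-tagged NR2E3 plus biotinylated RetCOR corepressor; Amount: 1.35 nM GST-tagged NR2E3 final; Dosing: single nominal compound dose of 4.8 µM; Schedule: 5 h incubation at 4 °C; Technique: TR-FRET with europium anti-GST and streptavidin-D2, 340 nm excitation; Controls: biotin wells as high control, 0.6% DMSO wells as low control.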
ADAM17 inh: ADAM17 inhibitors, primary screen, biochemical, QFRET; recombinant ADAM17, EDANS/DABCYL FRET peptide cleavage; inhibition, % at 6.95 µM; Disintegrin and metalloproteinase domain-containing protein 17 (Homo sapiens), P78536; 370,000 compounds, 0.83% hits;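 active = inhibition above the mean of compounds lying between control limits plus 3 SD, set per campaign, cut at about 8.5% in these data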
NR2E3 ag-2: NR2E3 agonists in two-hybrid cells, primary screen, cell-based, luminescence, CHO-S, Gal4-NCOR/VP16-NR2E3; inhibition of corepressor binding, % at 3.98 µM; 360,000 compounds, 0.35% hits; AID 602229, 2012; Photoreceptor-specific nuclear receptor (Homo sapiens), Q9Y5X4; luciferase;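 active = inhibition above the mean of all tested compounds plus 3 SD, cut at about 70% in these data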;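 note: higher means lower luciferase signal from less NR2E3 corepressor binding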
ADAM10 inh: human ADAM10 inhibitors, primary screen, biochemical, QFRET, HTS | 370,000 compounds, 0.62% hits | inhibition, % at 7 µM | Disintegrin and metalloproteinase domain-containing protein 10 (Homo sapiens), O14672 | recombinant ADAM10, EDANS/DABCYL FRET peptide cleavage, 3 h;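 active = inhibition above a per-campaign cutoff equal to the mean of compounds falling between control-based bounds plus 3 SD, cut at about 20% in these data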
KLK7 zymogen act: proKLK7 zymogen activators, primary screen, biochemical, fluorescence intensity; Kallikrein-7 (Homo sapiens), P49862; purified proKLK7, EDANS-DABCYL substrate fluorescence; 100% is mature enzyme control, 0% vehicle; activation, % at 7 µM; 370,000 compounds, 0.9% hits;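 active = activation above the mean of all tested compounds plus 3 SD, computed per campaign excluding outliers beyond control limits, cut at about 13% in these data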
Target sequence (P49862 whole entry, looked up): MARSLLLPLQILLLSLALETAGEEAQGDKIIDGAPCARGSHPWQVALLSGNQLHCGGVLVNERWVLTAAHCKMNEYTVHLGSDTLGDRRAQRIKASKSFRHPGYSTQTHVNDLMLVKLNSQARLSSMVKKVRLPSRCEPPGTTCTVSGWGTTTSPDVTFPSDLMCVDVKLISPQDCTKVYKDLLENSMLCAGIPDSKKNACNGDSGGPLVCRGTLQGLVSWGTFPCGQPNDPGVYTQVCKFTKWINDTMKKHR
NR2E3 ag confirm: NR2E3 agonist confirmation in cells, cell-based, luminescence, CHO-S two-hybrid | 2,300 compounds, 51% hits | inhibition, % at 3.98 µM | CHO-S mammalian two-hybrid NR2E3-NCOR, luciferase luminescence | shares compounds with NR2E3 ag-2;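 active = average inhibition above a cutoff equal to the mean inhibition of all tested compounds plus one SD, cut at about 70% in these data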
GAL4-VP16 luc: GAL4-VP16 reporter modulators, confirmation, counter-screen for NR2E3 agonist project, cell-based, luminescence, CHO-S, high throughput; shares compounds with NR2E3 ag-2; CHO-S GAL4-VP16 luciferase reporter; inhibition, % at 3.98 µM; 2,300 compounds, 29% hits;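 active = mean inhibition above a cutoff equal to the average over all tested compounds plus one standard deviation, cut at about 70% in these data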;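 note: luciferase from a UAS reporter driven by GAL4-VP16 transactivation; higher means less reporter light so more repression of VP16 activity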
Each line names hits and unclear results; the compound was inactive in the other large screens (follow-up assays come after a bar, where shown).

CCn1ccc(C(=O)N2CCN(c3ncccn3)CC2)n1	none
CC(=O)Nc1ccc(S(=O)(=O)Nc2ccc3c(c2)CCC3)cc1	none | NR2E3 ag confirm inactive | GAL4-VP16 luc inactive
CCOC(=O)N[C@H](C(=O)N1CCC[C@H]1C(=O)NCCc1ccccc1Cl)c1ccccc1	none (no result: JMJD2C inh, NR2E3 ag-1, NR2E3 ag-2)
COc1cc(S(=O)(=O)n2cnc(C)c2)ccc1Br	none
COc1ccc(Cl)cc1NC(=O)c1cccc(S(=O)(=O)Nc2c(C)n(C)n(-c3ccccc3)c2=O)c1	none (no result: JMJD2C inh, NR2E3 ag-1, NR2E3 ag-2)
CC(C(=O)N1CCN(c2ccc(Cl)cc2)CC1)c1ncc(C(F)(F)F)cc1Cl (stereo unspecified)	NR2E3 ag-2 81 | NR2E3 ag confirm 76 | GAL4-VP16 luc inactive
O=C(NC(=O)N1CCN(c2cccc(Cl)c2)CC1)c1ccccc1	none | NR2E3 ag confirm 85 | GAL4-VP16 luc inactive
NC(=O)c1cc[n+](CC(=O)c2ccc(NC(=O)c3ccccc3)cc2)cc1	none
CCN1CCN(Cc2ccc(NC(=O)c3ccc(C)c(NC(=O)c4cncc(-c5cccs5)c4)c3)cc2C(F)(F)F)CC1	NR2E3 ag-2 82 (no result: JMJD2C inh, NR2E3 ag-1, ADAM17 inh, ADAM10 inh, KLK7 zymogen act)
COc1cc(C(=O)NNC(=S)Nc2ccc(S(N)(=O)=O)cc2)cc(OC)c1OC	none
COc1cc(/C=N/NC(=O)c2cc(C34CC5CC(CC(C5)C3)C4)[nH]n2)ccc1O	NR2E3 ag-2 70 | NR2E3 ag confirm inactive | GAL4-VP16 luc inactive
CC(=O)Nc1ccc(NC(=O)CC2Nc3cccc4cccc(c34)NC2=O)cc1 (stereo unspecified)	none
CCOC(=O)C(=O)NNc1ccc(Cl)cc1	none | NR2E3 ag confirm inactive | GAL4-VP16 luc inactive
c1ccc(-c2ccc3c(n2)CCCN3Cc2ccccn2)cc1	none (no result: JMJD2C inh, NR2E3 ag-1, NR2E3 ag-2)
CN(c1ccccc1)S(=O)(=O)c1cccc(NC(=O)CSc2nncs2)c1	none | NR2E3 ag confirm inactive | GAL4-VP16 luc 76
Cc1cc(C)cc(N=Cc2c(O)c3ccccc3oc2=O)c1	none
Cc1cccc(C)c1NC(=O)CNCC(=O)Nc1c(C)cccc1C	none
CC(=O)N1CCCc2ccc(NS(=O)(=O)c3ccc(C)c(C)c3)cc21	none | NR2E3 ag confirm inactive | GAL4-VP16 luc inactive
CC(=O)OCC(=O)Nc1ccc([N+](=O)[O-])cc1Cl	none
CNC(=S)NN=C(C)c1ccc(OC)cc1O	NR2E3 ag-2 72 (no result: JMJD2C inh, NR2E3 ag-1) | NR2E3 ag confirm inactive | GAL4-VP16 luc inactive
Cc1ccc(S(=O)(=O)N2CCC(=O)N(CCOCc3ccc(C(F)(F)F)cc3)CC2)cc1	ADAM17 inh 10, NR2E3 ag-2 81 | NR2E3 ag confirm 88 | GAL4-VP16 luc 71
Cc1ccc(S(=O)(=O)NCC(=O)OCC(=O)NCc2ccc3c(c2)OCO3)cc1	none (no result: JMJD2C inh, NR2E3 ag-1)
CC(CCC(=O)O)C1CC[C@H]2C3CCC4CC(=O)CCC4(C)[C@H]3CC(=O)C12C (stereo partly specified)	none
CC1(C(=O)O)CCC(C(=O)Nc2ccc(OC(F)(F)Cl)cc2)C1(C)C (stereo unspecified)	none
COc1ccc(CCNc2ncnc3sc(C)cc23)cc1OC	NR2E3 ag-2 88 (no result: NR2E3 ag-1) | NR2E3 ag confirm 99 | GAL4-VP16 luc 92
CCn1c(=O)n(CC(=O)N2CCCN(Cc3ccccc3)CC2)c(=O)c2ccccc21	none (no result: JMJD2C inh, NR2E3 ag-1, NR2E3 ag-2)
COc1ccc(/C(C)=N/N=C(N)N)c(O)c1	none
CCC(C)NC(=O)CSc1nnc(-c2ccc(OC)c(OC)c2)c(-c2ccc(OC)c(OC)c2)n1 (stereo unspecified)	none
COc1ccc(CCC(=O)O)c(C(CC(=O)O)C(=O)O)c1OS(=O)(=O)c1ccc(C)cc1 (stereo unspecified)	none (no result: JMJD2C inh, NR2E3 ag-1)
CC(C)[C@H](NC(=O)c1ccccc1Cl)C(=O)Nc1nc(-c2ccccn2)cs1	none
CC(=O)N1CCN(c2cc(-c3ccco3)nc3cc(-c4ccccc4)nn23)CC1	none (no result: JMJD2C inh, NR2E3 ag-1, NR2E3 ag-2, KLK7 zymogen act)
Cc1ccc(-n2ncc3c2CCCC3NC(=O)c2ocnc2C)cc1C (stereo unspecified)	NR2E3 ag-2 101 | NR2E3 ag confirm 90 | GAL4-VP16 luc 80
CCNc1nc2c(c(=O)n(C)c(=O)n2C)n1Cc1ccc(Cl)cc1	none | NR2E3 ag confirm 78 | GAL4-VP16 luc inactive
c1ccc(CC2CCN(c3ncnc4sccc34)CC2)cc1	NR2E3 ag-2 80 (no result: NR2E3 ag-1) | NR2E3 ag confirm 97 | GAL4-VP16 luc 83
COc1ccc(-c2cc(C3CCN(c4cc(Cl)nc(N)n4)CC3)[nH]n2)cc1	none
Cc1ccc(NS(=O)(=O)c2ccc(-n3cccn3)cc2)cc1F	none | NR2E3 ag confirm inactive | GAL4-VP16 luc inactive
O=[N+]([O-])c1nn(-c2ccccc2)[n+]([O-])c1N1CCN(c2ccccc2F)CC1	none
CC1OC(CC(=O)O)CC2=C1C(=O)c1c(O)cccc1C2=O (stereo unspecified)	NR2E3 ag-2 101 (no result: JMJD2C inh, NR2E3 ag-1) | NR2E3 ag confirm 101 | GAL4-VP16 luc 99
O=C(NC(=O)N1CCN(c2cccc(Cl)c2)CC1)c1ccc(Cl)cc1	NR2E3 ag-2 80 | NR2E3 ag confirm 95 | GAL4-VP16 luc inactive
COc1ccc(CNC(=O)c2sccc2-c2ccccc2)cc1OC	none | NR2E3 ag confirm inactive | GAL4-VP16 luc inactive
O=C(NCCCSc1ccccc1)c1cc(Cl)ccc1O	NR2E3 ag-2 78 (no result: NR2E3 ag-1) | NR2E3 ag confirm 99 | GAL4-VP16 luc 87
O=C(COC(=O)CNC(=O)c1ccccc1F)Nc1ncc(Cl)cc1Cl	none
